Measurements as given in PubChem BioAssay AID624466 (The Scripps Research Institute Molecular Screening Center, 2012).
Several values for one entry are separate records, joined by “and”; a condition that tells them apart may be missing. Equal entries are not always repeated. Among all 360,000 compounds or so, about 5,400 (1.5%) were called active.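 Rule for the calls: active = inhibition above a per-plate cutoff, the mean inhibition of test compounds on that plate plus 3 SD (cut at about 49% in these data); inactive = the rest.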 The list comes from a sample in which actives are over-represented; it also holds similar structures and randomly drawn compounds.

What follows are molecules tested against Trace amine-associated receptor 1 (Homo sapiens) (UniProt Q96RJ0) (assay: blockers of beta-PEA-driven TAAR1 calcium signal – Fluo-8 calcium fluorescence, CHO RD-HGA16 cells, primary screen (AID 624466;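 note: 0% = DMSO plus EC80 beta-PEA response and 100% = DMSO alone without agonist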)). Settings: CHO RD-HGA16 TAAR1, Fluo-8 calcium fluorescence, antagonist; at 3 µM; stronger effect = higher value.
Chain of Trace amine-associated receptor 1 (Homo sapiens) (Q96RJ0 whole entry, looked up): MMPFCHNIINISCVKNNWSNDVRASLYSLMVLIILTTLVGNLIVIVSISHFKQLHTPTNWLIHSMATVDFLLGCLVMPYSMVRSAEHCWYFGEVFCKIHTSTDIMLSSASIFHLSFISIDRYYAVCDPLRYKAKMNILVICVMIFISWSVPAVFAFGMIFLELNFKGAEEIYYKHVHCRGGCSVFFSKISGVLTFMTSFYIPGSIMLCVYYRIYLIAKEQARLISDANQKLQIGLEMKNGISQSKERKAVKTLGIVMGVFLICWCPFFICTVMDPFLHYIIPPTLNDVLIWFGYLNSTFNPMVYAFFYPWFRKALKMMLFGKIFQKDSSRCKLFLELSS
Outline: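 Material: CHO RD-HGA16 cells bearing hTAAR1; compound dosing: one-point dosing, 3 µM nominal final; schedule: dye loading 75 min at 37 °C, then 30 min room temperature; measured by: calcium fluorescence with Fluo-8; control set: vehicle and agonist controls; replication: n of 1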

Structure (SMILES)	inhibition
CCCCCCN=C(CC)c1c(O)n(CCCC)c(=O)[nH]c1=O	4.8% (inactive)
COC1=CC=C2[C@H]3Cc4ccc(OC)c5c4[C@@]2(CCN3C)C1O5 (stereo not given in full)	-0.15% (inactive)
O=C1C2(Cl)C3(Cl)C4(Cl)C(Cl)(Cl)C5(Cl)C3(Cl)C1(Cl)C5(Cl)C24Cl (stereo not given)	64.1% (active)
Clc1ccc([C@@H]2CC3CCC2N3)cn1 (stereo not given in full)	-10.7% (inactive)
COc1ccccc1-n1c(O)c(C=NC2CC2)c(=O)[nH]c1=O	5.89% (inactive)
COC(=O)C1=C(c2ccc(F)cc2OCc2ccccc2)C[C@@H]2CC[C@H]1N2C(=O)NCc1ccc2[nH]ccc2c1	29.6% (inactive)
COc1ccc(-n2nnnc2C(c2cccc3ccccc23)N2CCC(n3c(=O)[nH]c4ccccc43)CC2)cc1 (stereo not given)	40.3% (inactive)
COC(=O)C1=C(c2ccc(OCc3ccccc3)cc2)C[C@@H]2CC[C@H]1N2C(=O)NCc1ccc(Cl)cc1	-21.6% (inactive)
Brc1ccc2c(c1)CNCc1cnnn1-2	-22.5% (inactive)
COC(=O)C1=C(c2ccc(Cl)c(C(F)(F)F)c2)C[C@@H]2CC[C@H]1N2C(=O)NC1CC1	36.7% (inactive)
COc1cc(OC)cc(C(=O)NCCN2CCC3(CC2)C(=O)NCN3c2ccccc2)c1	-2.28% (inactive)
O=C1NC(=O)C(C/C=C/c2ccccc2)C(=O)N1	9.88% (inactive)
CC(=O)c1c(O)n(C2CCCCCC2)c(=O)[nH]c1=O	-7.9% (inactive)
CCCCC(=O)N/N=C/c1c(O)n(CC)c(=S)n(CC)c1=O	63.8% (active)
CC[N+]1(C)CCCC(OC(=O)C(O)(c2ccccc2)c2ccccc2)C1 (stereo not given)	-0.72% (inactive)
COc1ccc2c(c1)[C@@]13CCCCC1[C@@H](C2)NCC3 (stereo not given in full)	2.15% (inactive)
O=c1[nH]c2ccccc2n1C1CCN(C(c2ccnc3ccccc23)c2nnnn2Cc2ccccc2)CC1 (stereo not given)	54.6% (active)
CSc1nc2ccc(C)cc2c(=O)n1-c1cccnc1	-37.6% (inactive)
Cn1c(O)c(C=NCCCC(=O)O)c(=O)n(C)c1=O	-5.57% (inactive)
OC(CNC1CCCCC1)c1ccccc1 (stereo not given)	-11.8% (inactive)

Structure (SMILES)	inhibition
CSCCC(c1nnnn1C(C)(C)C)N1CCC(n2c(=O)[nH]c3ccccc32)CC1 (stereo not given)	52.1% (active)
COc1ccc(CN2CCN(c3ccccc3F)CC2)c(OC)c1	-21.7% (inactive)
Cc1cc(N2CCNC[C@@H]2C)ccc1N1CC[C@H](O)C1	-25.4% (inactive)
CCN(CC)C(=O)Oc1ccc(NC(=O)N2CCOCC2)cc1	-5.87% (inactive)
Cc1cccc(NC(=O)OC2CN3CCC2CC3)c1 (stereo not given)	-7.58% (inactive)
O=c1[nH]c(=O)n(-c2ccccc2)c(O)c1C=NC12CN3CN(CN(C3)C1)C2	3.93% (inactive)
CCOC(=O)C1SC2(C(F)(F)C(F)F)CC1(O)c1c(c(OC)c3occc3c1OC)O2 (stereo not given)	65.5% (active)
Cc1ccc(Cn2nnnc2CN2CCC(n3nnc4ccccc43)CC2)cc1	-2.23% (inactive)
c1ccc(CCNC2CCCCCC2)cc1	85.7% (active)
CCC(C)NC1(c2ccccc2)CCCCC1 (stereo not given)	-0.42% (inactive)
CC(C)(C)c1ccc(OC(=O)N2CCCCC2)cc1	21.5% (inactive)
CN(C)/C=C(\C=[N+](C)C)c1[nH]ncc1[N+](=O)[O-]	-2.16% (inactive)
CCCCCn1c(=O)c(C(=O)NCc2ccccn2)c(O)c2ccccc21	9.96% (inactive)
CC(=O)Nc1ccc(C(=O)C(Cc2ccccc2)N(C)C)cc1 (stereo not given)	-13.4% (inactive)
COc1cc(C(c2c(O)c3ccccc3oc2=O)c2c(C)n(C)n(-c3ccccc3)c2=O)ccc1O (stereo not given)	3.68% (inactive)
O=S(=O)(c1ccccc1)N1CCC2CCNC2C1 (stereo not given)	-13.7% (inactive)
c1cc2c(cc1CCNC1CCCCCC1)OCO2	-6.33% (inactive)
COC(=O)C1=C(c2ccccc2OCc2ccccc2)C[C@@H]2CC[C@H]1N2C(=O)NCc1ccc(OC)cc1	56.6% (active)
CC(Cc1ccccc1)NCCC(c1ccccc1)c1ccccc1 (stereo not given)	45.6% (inactive)
O=C1NCN(c2ccccc2)C12CCN(C(c1cccs1)c1nnnn1C1CCCCC1)CC2 (stereo not given)	8.02% (inactive)

Structure (SMILES)	inhibition
CC(Cc1ccccc1)NC=O (stereo not given)	74.1% (active)
CS(=O)(=O)N1CCC2CCNC2C1 (stereo not given)	-17.4% (inactive)
COC(=O)C1=C(c2ccc(F)cc2OCc2ccccc2)C[C@@H]2CC[C@H]1N2C(=O)NCc1ccc(Cl)cc1	52.3% (active)
CCN(CC)C(=O)[C@@H]1C=C2c3cccc4[nH]c(Br)c(c34)C[C@H]2N(C)C1	-12.3% (inactive)
COC(=O)C1=C(c2ccc(F)cc2OCc2ccccc2)C[C@@H]2CC[C@H]1N2C(=O)NCc1ccc(OC)c(OC)c1	60.1% (active)
CCCCC(=O)N/N=C/c1c(O)n(CCC2=CCCCC2)c(=O)[nH]c1=O	-20.4% (inactive)
CCC(=NCCc1ccccc1)c1c(O)n(C2CCCCC2)c(=O)[nH]c1=O	60.3% (active)
COC(=O)N1C(c2ccccc2)C1c1ccccc1 (stereo not given)	2.76% (inactive)
O=c1[nH]c(=O)n(CCc2ccc(F)cc2)c(O)c1/C=N/N1CCCCC1	-33.7% (inactive)
Oc1ccc2c3c1OC1[C@H](O)CC[C@@]4(O)[C@@H](C2)N(CC2CC2)CC[C@]314 (stereo not given in full)	-34.9% (inactive) and -15.5% (inactive)
CC(C)c1ccc(O)c(CN2CCN(c3ccccc3)CC2)c1	-1.33% (inactive)
COC(=O)C1=C(c2ccc(-c3ccccc3)c(F)c2)C[C@@H]2CC[C@H]1N2C(=O)NCc1ccc(F)cc1	-7.93% (inactive)
COC(=O)C1=C(c2cccc(OCc3ccccc3)c2)C[C@@H]2CC[C@H]1N2C(=O)NCc1ccc(Br)cc1	-0.83% (inactive)
CN1CCC(OC(=O)c2cccc(F)c2)CC1	-5.85% (inactive)
O=c1[nH]c2ccccc2n1C1CCN(C(c2ccccc2)c2nnnn2Cc2ccccc2)CC1 (stereo not given)	52.2% (active)
Cc1cc(-c2ccc(N)c(C)c2)ccc1N	6.17% (inactive)
COC(=O)C1=C(c2ccc(OCc3ccccc3)cc2)C[C@@H]2CC[C@H]1N2C(=O)NCc1cccc(F)c1	-9.38% (inactive)
CC12CCC3C(CCC4CC(=O)CCC43C)C1CC(=NO)C2=O (stereo not given)	-3.38% (inactive)
COC(=O)C1=C(c2ccc(F)cc2OCc2ccccc2)C[C@@H]2CC[C@H]1N2C(=O)NCc1ccc(C(C)(C)C)cc1	12.1% (inactive)
c1ccc(CCN2CCC3(CC2)OCCO3)cc1	-16.1% (inactive)
